Each structure is given as a SMILES string.

Data set [1] has as its target T1, Cytochrome P450 11B2, mitochondrial (Homo sapiens, UniProt P19099).
T1 sequence (P19099 whole entry): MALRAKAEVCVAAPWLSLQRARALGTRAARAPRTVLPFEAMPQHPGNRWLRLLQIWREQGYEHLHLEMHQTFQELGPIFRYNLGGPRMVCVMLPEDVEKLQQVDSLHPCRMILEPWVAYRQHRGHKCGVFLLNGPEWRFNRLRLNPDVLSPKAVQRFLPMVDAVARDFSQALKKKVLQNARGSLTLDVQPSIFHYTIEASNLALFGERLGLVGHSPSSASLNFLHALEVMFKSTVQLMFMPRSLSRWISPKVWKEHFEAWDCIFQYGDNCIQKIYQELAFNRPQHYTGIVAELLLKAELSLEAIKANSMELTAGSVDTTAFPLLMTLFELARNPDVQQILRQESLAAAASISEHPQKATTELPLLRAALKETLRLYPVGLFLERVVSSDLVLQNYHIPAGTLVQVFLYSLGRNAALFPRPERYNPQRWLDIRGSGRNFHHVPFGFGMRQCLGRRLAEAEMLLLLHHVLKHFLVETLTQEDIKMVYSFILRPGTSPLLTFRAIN
The data set is described as follows: Inhibition of human recombinant CYP11B2 using deoxycorticosterone as substrate incubated for 90 mins by cell-based HPLC analysis. The procedure, abridged: (§1)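 Recombinant human CYP11B2 or CYP11B1. Substrate and product steroids both monitored by HPLC-MS. Selectivity taken as CYP11B1 IC50 / CYP11B2 IC50.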

In data set [2] the target is T2, Cytochrome P450 11B1, mitochondrial (Homo sapiens, UniProt P15538).
T2 sequence (P15538 whole entry): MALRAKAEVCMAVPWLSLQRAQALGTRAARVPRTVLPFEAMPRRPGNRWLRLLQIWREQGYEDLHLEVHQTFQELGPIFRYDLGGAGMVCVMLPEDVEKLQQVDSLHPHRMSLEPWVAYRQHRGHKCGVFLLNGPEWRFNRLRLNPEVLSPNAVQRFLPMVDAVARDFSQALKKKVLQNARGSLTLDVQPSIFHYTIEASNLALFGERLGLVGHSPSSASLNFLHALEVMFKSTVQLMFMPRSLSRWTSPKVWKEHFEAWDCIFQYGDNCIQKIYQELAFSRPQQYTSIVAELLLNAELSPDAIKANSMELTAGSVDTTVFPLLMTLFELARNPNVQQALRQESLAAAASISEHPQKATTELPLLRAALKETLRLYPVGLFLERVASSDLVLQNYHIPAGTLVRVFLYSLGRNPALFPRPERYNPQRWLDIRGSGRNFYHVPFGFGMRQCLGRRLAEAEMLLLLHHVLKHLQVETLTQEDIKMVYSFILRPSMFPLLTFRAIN
As to the kind of experiment: Inhibition of human recombinant CYP11B1 using deoxycortisol as substrate incubated for 60 mins by cell-based HPLC analysis. Format: ADME. The procedure, abridged: as §1

Data set [3] is filed under the species Homo sapiens. The data set is described as follows: Selectivity index, ratio of IC50 for human recombinant CYP11B1 to IC50 for human recombinant CYP11B2. In outline: as §1
Data set [4] is described as follows: Stability in cynomolgus monkey liver microsomes assessed as parent compound remaining at 1 uM measured after 65 mins by LC/MS-MS analysis. The class given is ADME, Macaca fascicularis, Microsome. The following applies: read-out: Stability. In outline:
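Parent compound percentage remaining after 65 min incubation with cynomolgus monkey liver microsomes.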

Data set [5] can be described thus: Cmax in cynomolgus monkey at 1 mg/kg, po measured after 24 or 72 hrs. The note with it: in vivo. The class given is ADME, organism-based, Macaca fascicularis. The arrangement: dose 1 mg/kg, route oral. The procedure, abridged:
(§2)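 Male cynomolgus monkeys dosed orally at 1 mg/kg in 0.5% CMC, 0.1% Tween-80, 1% DMSO. Plasma drug concentrations followed out to 24 or 72 h. Cmax, Tmax, AUC0-24 and t1/2 derived from plasma levels.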

Data set [6] in a line: Tmax in cynomolgus monkey at 1 mg/kg, po measured after 24 or 72 hrs. Format: ADME, organism-based, Macaca fascicularis. The note with it: in vivo. The procedure, abridged: as §2
Data set [7] in a line: AUC (0 to 24 hrs) in cynomolgus monkey at 1 mg/kg, po measured after 24 or 72 hrs. Format: ADME, organism-based, Macaca fascicularis. The arrangement: time < 24 hr, dose 1 mg/kg, route oral. The note with it: in vivo. The procedure, abridged: as §2
A short description of data set [8]: Half life in cynomolgus monkey at 1 mg/kg, po measured after 24 or 72 hrs. The note with it: in vivo. The class given is ADME, organism-based, Macaca fascicularis. The procedure, abridged:
as §2

What is called IC50 is the midpoint of a concentration-inhibition curve. Consider `Fc1ccc2nc(-c3cnco3)n(C3CC3)c2c1`, for which the IC50 in data set [1] and in data set [2] was greater than 10000 nM throughout.

On to `Fc1cc2nc(-c3cncnc3)n(C3CC3)c2cc1F`, for which the figures for the IC50 in data set [1] and in data set [2] were 22 nM and 2270 nM, respectively. Besides, the Ratio IC50 in data set [3] was found to be 103. Also, the remaining at 65 min, 1 µM in data set [4] worked out at 98%.

One may read the Cmax as the maximum level reached in the sampled fluid or tissue. As a reminder, the Tmax is the time at which the peak concentration occurs. The term AUC(0-t) denotes exposure summed from dosing to a finite time, without extrapolation to infinity. Usually half-life stands for how long it takes for the measured level to halve. Regarding `Fc1cc2nc(-c3cncnc3C(F)F)n(C3CC3)c2cc1F`, the IC50 in data set [1] came out at 18 nM; in data set [2], 4320 nM. For the same compound, in data set [3], the Ratio IC50 came out at 240. The remaining at 65 min, 1 µM in data set [4] came to 106%. For the same compound, the maximum concentration (Cmax) in data set [5] turned out to be 620 nM. For the same compound, in data set [6], the Tmax was 1 h. The compound further displayed an AUC(0-t) at 24 h in data set [7] of 8.8 µM·h. In data set [8], this compound had a half-life of 15.3 h.

As for `CN(C)c1ncncc1-c1nc2cc(F)c(F)cc2n1C1CC1`, the IC50 was found to be 29 nM in data set [1] and 4630 nM in data set [2]. Further, in data set [3], the Ratio IC50 is 159. Further, in data set [4], the remaining at 65 min, 1 µM was 6%.

For `N#Cc1ncncc1-c1nc2cc(F)c(F)cc2n1C1CC1`, the figures for the IC50 in data set [1] and in data set [2] were 13 nM and 4990 nM, respectively. The Ratio IC50 in data set [3] stood at 383. Also, in data set [4], the remaining at 65 min, 1 µM came out at 85%.

For the compound `CC(F)(F)c1ncncc1-c1nc2cc(F)c(F)cc2n1C1CC1`, the IC50 in data set [1] is 50 nM; in data set [2] it was 5720 nM. In addition, the Ratio IC50 in data set [3] amounted to 114.

For the compound `Fc1ccc2nc(-c3cncnc3)n(C3CC3)c2c1`, the Ratio IC50 in data set [3] was determined as 136.

`Fc1ccc2nc(-c3cccnn3)n(C3CC3)c2c1`: the figures for the IC50 in data set [1] and in data set [2] were 412 nM and greater than 10000 nM, respectively. The Ratio IC50 in data set [3] was greater than 24.

For `Fc1cc2nc(-c3cncnc3C3CC3)n(C3CC3)c2cc1F`, the figures for the IC50 in data set [1] and in data set [2] were 172 nM and greater than 10000 nM, respectively. In data set [3], the Ratio IC50 was greater than 58.

`Fc1cc2nc(-c3cncnc3NCCC(F)(F)F)n(C3CC3)c2cc1F`: the IC50 in data set [1] stood at 3 nM; in data set [2], 378 nM. In data set [3], the Ratio IC50 amounted to 126. Also, the remaining at 65 min, 1 µM in data set [4] is 55%.

`CC(C)c1ncncc1-c1nc2cc(F)c(F)cc2n1C1CC1`: the IC50 came out at 5 nM in data set [1] and 1910 nM in data set [2]. Also, the Ratio IC50 in data set [3] is 381. Further, the remaining at 65 min, 1 µM in data set [4] was determined as 80%.

For the compound `Fc1ccc2nc(-c3cn[nH]c3)n(C3CC3)c2c1`, the figures for the IC50 in data set [1] and in data set [2] were 782 nM and 1670 nM, respectively. In addition, in data set [3], the Ratio IC50 is 2.

In the case of `N#Cc1ccc2nc(-c3cncnc3C(F)(F)F)n(C3CC3)c2c1`, the IC50 in data set [1] came out at 16 nM; in data set [2] it was 4170 nM. The Ratio IC50 in data set [3] worked out at 261. Moreover, in data set [4], the remaining at 65 min, 1 µM turned out to be 62%.

As to `Fc1ccc2nc(-n3ccnn3)n(C3CC3)c2c1`, the IC50 was 1060 nM in data set [1] and 9070 nM in data set [2]. For the same compound, in data set [3], the Ratio IC50 came to 8.5.

As for `Fc1ccc2nc(-c3cnccn3)n(C3CC3)c2c1`, the results for the 50% inhibitory concentration (IC50) in data set [1] and in data set [2] were 541 nM and greater than 10000 nM, respectively. Also, in data set [3], the Ratio IC50 is greater than 18.

On to `CNc1ncncc1-c1nc2cc(F)c(F)cc2n1C1CC1`, for which the concentration for half-maximal inhibition (IC50) in data set [1] is less than 2 nM; in data set [2], 390 nM. The Ratio IC50 in data set [3] is greater than 195.

Turning to `CCc1ncncc1-c1nc2cc(F)c(F)cc2n1C1CC1`, the IC50 in data set [1] came to 8 nM; in data set [2], 3330 nM. For the same compound, in data set [3], the Ratio IC50 is 416. The remaining at 65 min, 1 µM in data set [4] worked out at 78%.

For `Fc1ccc2nc(-c3cncs3)n(C3CC3)c2c1`, the results for the IC50 in data set [1] and in data set [2] were 62 nM and 4520 nM, respectively. Further, in data set [3], the Ratio IC50 was found to be 73.

On to `Cc1ncncc1-c1nc2cc(F)c(F)cc2n1C1CC1`, for which, in data set [3], the Ratio IC50 was found to be 244. For the same compound, the remaining at 65 min, 1 µM in data set [4] came to 72%. Moreover, the Cmax in data set [5] was 1260 nM. Besides, in data set [6], the Tmax worked out at 0.5 h. In data set [7], this compound returned an area under the curve AUC(0-t) at 24 h of 3 µM·h. In addition, the half-life in data set [8] is 4.2 h.
